The term IC50 denotes the concentration at which inhibition is half-maximal. Broadly, the IC80 is the point of the concentration-response curve where the effect stands at 80%.

Data on one molecule can be found in ChEMBL document CHEMBL2331234, “Novel analgesic/anti-inflammatory agents: 1,5-diarylpyrrole nitrooxyalkyl ethers and related compounds as cyclooxygenase-2 inhibiting nitric oxide donors” (J Med Chem, 2013).

Each structure is given as a SMILES string.

Assay [1] concerns the target T1, Prostaglandin G/H synthase 1 (Mus musculus, UniProt P22437).
T1 sequence (P22437 whole entry): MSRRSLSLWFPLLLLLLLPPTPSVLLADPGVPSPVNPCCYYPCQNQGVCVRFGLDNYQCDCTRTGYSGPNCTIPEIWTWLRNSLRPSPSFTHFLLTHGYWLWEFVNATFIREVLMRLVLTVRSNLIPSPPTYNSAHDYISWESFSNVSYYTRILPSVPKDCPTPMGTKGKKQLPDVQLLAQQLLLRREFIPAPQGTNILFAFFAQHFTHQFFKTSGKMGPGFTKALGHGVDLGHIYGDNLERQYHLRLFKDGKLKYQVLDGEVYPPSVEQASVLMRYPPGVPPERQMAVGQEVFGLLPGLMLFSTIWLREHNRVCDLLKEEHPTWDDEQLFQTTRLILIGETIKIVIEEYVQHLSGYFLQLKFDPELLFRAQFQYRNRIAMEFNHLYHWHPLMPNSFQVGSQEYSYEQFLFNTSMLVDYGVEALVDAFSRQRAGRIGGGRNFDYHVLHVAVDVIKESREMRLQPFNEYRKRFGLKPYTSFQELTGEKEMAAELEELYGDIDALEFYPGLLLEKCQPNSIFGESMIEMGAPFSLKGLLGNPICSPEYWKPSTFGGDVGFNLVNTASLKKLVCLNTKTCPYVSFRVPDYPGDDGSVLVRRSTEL
The assay is described as follows: Inhibition of arachidonic acid-induced COX1 activity in mouse J774 cells assessed as decrease in PGE2 levels incubated for 15 mins prior to arachidonic acid-challenge measured after 30 mins by RIA. It is filed as cell-based. In a few lines: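 Cells were in DMEM with 10% FBS and adhered for 2 h at 37 °C. They were pretreated with compound (10 µM; 0.1-1 µM where inhibition exceeded 50%) for 15 min, then given 15 µM arachidonic acid for 30 min at 37 °C. Supernatant PGE2 was measured by RIA. Triplicate wells were used and the mean of three experiments reported. IC50 came from a variable-slope sigmoidal fit.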

Assay [2] deals with T2, Prostaglandin G/H synthase 2 (Homo sapiens) (UniProt P35354).
T2 sequence (whole entry): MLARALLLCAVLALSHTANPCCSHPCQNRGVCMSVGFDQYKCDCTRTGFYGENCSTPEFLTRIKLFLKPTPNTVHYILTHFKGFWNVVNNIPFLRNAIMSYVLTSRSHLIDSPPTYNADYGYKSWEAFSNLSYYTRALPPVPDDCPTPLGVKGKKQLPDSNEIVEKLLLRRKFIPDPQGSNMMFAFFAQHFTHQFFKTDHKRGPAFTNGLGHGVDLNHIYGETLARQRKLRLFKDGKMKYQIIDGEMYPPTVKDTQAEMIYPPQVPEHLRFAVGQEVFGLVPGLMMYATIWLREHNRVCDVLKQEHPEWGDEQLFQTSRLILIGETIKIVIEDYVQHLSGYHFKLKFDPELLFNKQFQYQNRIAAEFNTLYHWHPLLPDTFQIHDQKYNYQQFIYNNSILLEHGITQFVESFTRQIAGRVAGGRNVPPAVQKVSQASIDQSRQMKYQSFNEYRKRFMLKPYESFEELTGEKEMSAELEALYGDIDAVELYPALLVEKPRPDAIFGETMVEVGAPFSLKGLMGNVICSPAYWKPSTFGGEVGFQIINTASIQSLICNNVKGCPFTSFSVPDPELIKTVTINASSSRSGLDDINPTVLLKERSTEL
The assay is described as follows: (§1) Inhibition of COX2 in human whole blood assessed as reduction in LPS-induced PGE2 generation pre-treated prior to LPS-challenge. In outline:
(§2)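 Heparinized whole blood came from three healthy volunteers pretreated with aspirin 300 mg 48 h before sampling to suppress platelet COX-1. Compounds in DMSO were added at 0.1-300 µM final. Blood was incubated with LPS 10 µg/mL for 24 h at 37 °C. Plasma PGE2 was measured by RIA.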

For assay [3], the target named is T3, Prostaglandin G/H synthase 2 (Homo sapiens, UniProt P35354).
T3 sequence (P35354 whole entry): T2 sequence (whole entry)
The description is as §1. In outline: as §2

In the case of `Cc1c(CCOCCO[N+](=O)[O-])cc(-c2ccc(S(C)(=O)=O)cc2)n1-c1ccc(F)cc1`, in assay [1], the IC50 was greater than 10000 nM. In assay [2], the IC80 worked out at 2260 nM and the inhibition entry was “Dose-dependent effect”. For the same molecule, the IC50 in assay [3] is 640 nM.
